What was measured:
Hepatocyte [1] = test: Stability in Wistar rat hepatocytes assessed as 10,11-epoxide N-glucuronide metabolite formation at 100 uM incubated for 6 hrs by HPLC and LC-MS/Ms method; type: ADME, cell-based
In short: (§1)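 Male rat hepatocytes were isolated by collagenase perfusion (≥80% viable) and suspended at 2 × 10^6 cells/mL. They were incubated 6 h at 37 °C with substrate at typically 50–1000 μM, added in methanol (1% final volume); one analogue was tested only at 50 and 200 μM, added in acetonitrile. The reaction was stopped with acetonitrile, and the supernatant was concentrated and analysed by HPLC-UV and ESI LC–MS.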

Hepatocyte [2] = test: Drug metabolism in Wistar rat hepatocytes assessed as ratio of O-sulfonate II metabolite level to parent compound level at 50 uM incubated for 6 hrs by HPLC and LC-MS/Ms method; type: ADME, cell-based
In short: (§2)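 Hepatocytes freshly isolated from male rat liver by two-step collagenase perfusion; only cells with ≥80% viability (trypan blue) were used. Cells at 2 × 10^6 cells/mL were shaken at 37 °C for 6 h with substrate at 50 μM, added in methanol (1% final volume). Reactions were stopped with acetonitrile. Metabolites were identified against authentic standards and by ESI LC–MS. Ratios are metabolite:parent compound.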

Hepatocyte [3] = test: Stability in Wistar rat hepatocytes assessed as metabolite formation at >200 uM incubated for 6 hrs by HPLC and LC-MS/Ms method; type: ADME, cell-based; in short: as §1
Hepatocyte [4] = test: Drug metabolism in Wistar rat hepatocytes assessed as ratio of O-sulfonate I metabolite level to parent compound level at 50 uM incubated for 6 hrs by HPLC and LC-MS/Ms method; type: ADME, cell-based; in short: as §2
Hepatocyte [5] = test: Drug metabolism in Wistar rat hepatocytes assessed as ratio of N-glucuronide metabolite level to parent compound level at 50 uM incubated for 6 hrs by HPLC and LC-MS/Ms method; type: ADME, cell-based; in short: as §2
Hepatocyte [6] = test: Drug metabolism in Wistar rat hepatocytes assessed as ratio of 10,11-epoxide metabolite level to parent compound level at 50 uM incubated for 6 hrs by HPLC and LC-MS/Ms method; type: ADME, cell-based; in short: as §2
Hepatocyte [7] = test: Stability in Wistar rat hepatocytes assessed as 10,11-epoxide N-glucuronide metabolite formation at 200 uM incubated for 6 hrs by HPLC and LC-MS/Ms method; type: ADME, cell-based; in short: as §1
Hepatocyte [8] = test: Drug metabolism in Wistar rat hepatocytes assessed as ratio of epoxide N-glucuronide metabolite level to parent compound level at 50 uM incubated for 6 hrs by HPLC and LC-MS/Ms method; type: ADME, cell-based; in short: as §2
Hepatocyte [9] = test: Stability in Wistar rat hepatocytes assessed as 10,11-epoxide N-glucuronide metabolite formation at 500 uM incubated for 6 hrs by HPLC and LC-MS/Ms method; type: ADME, cell-based; in short: as §1
Liver microsomes [10] = test: Stability in human liver microsomes assessed as dioxygenated metabolite formation at 50 uM incubated for 60 mins by HPLC and LC-MS/Ms method; type: ADME, Microsome; conditions: 1 h
In short: (§3)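 Pooled human liver microsomes (150 donors, both sexes), 1 mg/mL protein, with substrate at 50 μM and NADPH at 1 mM. Incubated in 0.1 M potassium phosphate, pH 7.4, for 60 min at 37 °C; controls lacked NADPH. The reaction was stopped with ice-cold acetonitrile, and the supernatant was dried, reconstituted in methanol/water and analysed by HPLC-UV and ESI LC–MS (4000 Qtrap).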

Liver microsomes [11] = test: Stability in human liver microsomes assessed as diol formation at 50 uM incubated for 60 mins by HPLC and LC-MS/Ms method; type: ADME, Microsome; conditions: 1 h; in short: as §3
Liver microsomes [12] = test: Drug metabolism in human liver microsomes assessed as 10,11 epoxidation level at 50 uM incubated for 60 mins by HPLC and LC-MS/Ms method; type: ADME, Microsome; conditions: 1 h; in short: as §3
[13] = Drug metabolism in human liver microsomes assessed as compound turnover at 50 uM incubated for 60 mins by HPLC and LC-MS/Ms method; type: ADME, Microsome; conditions: read-out: Drug metabolism; in short: as §3
Hepatocyte [14] = test: Stability in Wistar rat hepatocytes assessed as 10,11-epoxide N-glucuronide metabolite formation at 1 mM incubated for 6 hrs by HPLC and LC-MS/Ms method; type: ADME, cell-based; conditions: 1000 µM; in short: as §1
Hepatocyte [15] = test: Drug metabolism in Wistar rat hepatocytes assessed as GSH adduct formation at 50 uM incubated for 6 hrs by HPLC and LC-MS/Ms method; type: ADME, cell-based; in short: as §2
Liver microsomes [16] = test: Stability in human liver microsomes assessed as oxidative defluorination at 50 uM incubated for 60 mins by HPLC and LC-MS/Ms method; type: ADME, Microsome; conditions: 1 h; in short: as §3

Structure (SMILES)	Stability (Hepatocyte [1])	Stability (Hepatocyte [2])	Stability (Hepatocyte [3])	Stability (Hepatocyte [4])	Ratio (Hepatocyte [5])	Ratio (Hepatocyte [6])	Stability (Hepatocyte [7])	Ratio (Hepatocyte [8])	Stability (Hepatocyte [9])	Ratio (Hepatocyte [2])	Stability (Liver microsomes [10])	Stability (Liver microsomes [11])	Drug metabolism (Liver microsomes [12])	metabolised at 1 h, 50 µM [13] [%]	Stability (Hepatocyte [14])	Drug metabolism (Hepatocyte [15])	Ratio (Hepatocyte [4])	Stability (Liver microsomes [16])
NC(=O)N1c2ccc(Br)cc2C=Cc2cc(Br)ccc21	Stable	Stable	Stable	Stable	0.27	0.19	–	–	–	–	–	–	–	–	–	–	–	–
NC(=O)N1c2ccc(Cl)cc2C=Cc2cc(Cl)ccc21	–	Stable	Stable	Stable	0.22	0.14	Stable	0.21	–	–	–	–	–	–	–	–	–	–
NC(=O)N1c2ccccc2C=Cc2cc(Cl)ccc21	–	Stable	Stable	Stable	2.04	0.21	–	0.11	Stable	–	–	–	–	–	–	–	–	–
NC(=O)N1c2ccccc2C=Cc2cc(F)ccc21	–	–	Stable	Stable	0.784	0.28	Stable	0.15	–	0.41	–	–	–	–	–	–	–	–
NC(=O)N1c2ccccc2C=Cc2cc(Br)ccc21	–	Stable	–	Stable	–	–	–	–	–	–	–	–	–	–	–	–	–	–
NC(=O)N1c2ccccc2C=Cc2ccccc21 [CARBAMAZEPINE]	–	–	Stable	–	0.63	0.52	–	0.24	–	0.32	Stable	Stable	Active	1	Stable	Active	0.08	–
NC(=O)N1c2ccc(F)cc2C=Cc2cc(F)ccc21	–	Stable	Stable	Stable	0.18	0.07	–	0.02	Stable	–	Stable	Stable	Active	1	–	–	–	Stable

Reference: ChEMBL document CHEMBL2176913, “Haloarene derivatives of carbamazepine with reduced bioactivation liabilities: 2-monohalo and 2,8-dihalo derivatives” (J Med Chem, 2012)
